Assay results from different studies.
ABCB1: ATP-dependent translocase ABCB1 (ABCB1, Homo sapiens, UniProt P08183)
SLC47A2: Multidrug and toxin extrusion protein 2 (SLC47A2, Homo sapiens, UniProt Q86VL8)

COCCc1ccc(OCC(O)CNC(C)C)cc1 (stereo not shown)
efflux ratio (ABCB1; MDCK-MDR1; 5 µM): 0.981

C[C@H]1O[C@@H](O[C@H]2[C@@H](O)C[C@H](O[C@H]3[C@@H](O)C[C@H](O[C@H]4CC[C@@]5(C)[C@H](CC[C@@H]6[C@@H]5C[C@@H](O)[C@]5(C)[C@@H](C7=CC(=O)OC7)CC[C@]65O)C4)O[C@@H]3C)O[C@@H]2C)C[C@H](O)[C@@H]1O
Cmax (ABCB1; human, plasma; oral, 0.5 mg): 1.99 ng/mL

CCOc1cc2ncc(C#N)c(Nc3ccc(OCc4ccccn4)c(Cl)c3)c2cc1NC(=O)/C=C/CN(C)C
efflux ratio (ABCB1; MDCK-MDR1, Caco-2; 1 µM, 1 h, pH 7.4): 6.37

CN(C(=O)n1cnc(-c2ccc[n+]([O-])c2)c1)C1CCCCC1
inhibition (SLC47A2; transporter uptake, inhibitor; MDCK-II; 0.3 µg/mL): 12%

Nc1nc(NC2CC2)c2ncn([C@H]3C=C[C@@H](CO)C3)c2n1
IC50 (SLC47A2; transporter uptake, inhibitor): > 500 µM

CN/C(=N/CCSCc1nc[nH]c1C)NC#N
inhibition (SLC47A2; transporter uptake, inhibitor; HEK293; 100 µM, 2 min): 76%

C=C[C@H]1C[N@@]2CC[C@H]1C[C@@H]2[C@@H](O)c1ccnc2ccc(OC)cc12
Papp A→B (ABCB1; MDCK-MDR1; 5 µM): 13.1 ×10⁻⁶ cm/s

O=C(O)CSc1nnc(Br)n1-c1ccc(C2CC2)c2ccccc12
inhibition (SLC47A2; transporter uptake, inhibitor; HEK293; 10 µM, 2 min): -16%

C[C@]12CCCN1CC1=NNC(=O)c3cc(F)cc4[nH]c2c1c34
Papp B→A (ABCB1; MDCK-MDR1; 10 µM): 41.2 ×10⁻⁶ cm/s

CC1(C)CCC2(CC1)N[C@@H](C(=O)N[C@@H]1CC[C@@H](C(N)=O)OC1)[C@H](c1ccnc(Cl)c1F)[C@]21C(=O)Nc2cc(Cl)ccc21
efflux ratio (ABCB1; Caco-2; 1 µM, 2 h): 16.1
